The test system of data set [1] is Mus musculus. The experiment in a line: Analgesic activity in CD1 mouse assessed as inhibition of carrageenan-induced heat hyperalgesia at 0.5 to 50 ug/paw administered intraplantarly post carrageenan challenge measured over 2 to 48 hrs. Format: functional. The gist of the method:
(§1)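 Male CD1 mice (25-30 g). Paw edema induced by λ-carrageenan (1% w/v in sterile water, 50 µl) injected into the left hind paw. A fresh suspension in 80% sterile saline/10% PEG-400/10% Tween 80 (10 µl per animal) was given by intraplantar injection just after carrageenan, as a single dose of 0.5–50 µg/paw. Edema was read by plethysmometer and heat hyperalgesia by behavioural test, both blind.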

Data set [2] is described as follows: Half life in mouse plasma at 2 uM after 2 hrs by LC/MS-MS method. Format: ADME, cell-free.
The next data set has as its target T1, Acid ceramidase (Homo sapiens, UniProt Q13510).
T1 sequence (Q13510 whole entry): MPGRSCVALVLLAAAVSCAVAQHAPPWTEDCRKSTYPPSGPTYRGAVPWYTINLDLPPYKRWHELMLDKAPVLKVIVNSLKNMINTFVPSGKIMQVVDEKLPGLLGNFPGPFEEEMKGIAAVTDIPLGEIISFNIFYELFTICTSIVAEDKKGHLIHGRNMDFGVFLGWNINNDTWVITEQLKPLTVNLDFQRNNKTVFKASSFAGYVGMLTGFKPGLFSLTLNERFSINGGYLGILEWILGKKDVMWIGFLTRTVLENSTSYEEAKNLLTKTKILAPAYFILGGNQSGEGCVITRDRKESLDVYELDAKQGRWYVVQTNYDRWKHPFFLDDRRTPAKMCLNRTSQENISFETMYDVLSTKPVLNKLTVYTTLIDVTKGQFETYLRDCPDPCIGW
The experiment in a line: Inhibition of human acid ceramidase expressed in HEK293 cells using N-[(1S,2R)-2-hydroxy-1-(hydroxymethyl)-4-(2-oxochromen-7-yl)-oxybutyl]dodecanamide as substrate preincubated for 10 mins followed by substrate addition measured after 3 hrs by fluorescence assay. Format: cell-based. In outline: (§2)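 Human acid ceramidase fluorogenic assay. IC50 taken as the mean of three determinations.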

Data set [3] can be described thus: Apparent half life in PBS at pH 7.4 at 1 uM at 37 degC after 24 hrs in presence of 10% MeCN by UPLC-MS method. Format: physicochemical. Particulars: read-out: t1/2(app). The gist of the method:
(§3)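 Compound incubated 24 h at 37 °C in 0.01 M PBS, pH 7.4, containing 10% MeCN.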

For data set [4], the system named is Mus musculus. The experiment in a line: Antiinflammatory activity in CD1 mouse assessed as inhibition of carrageenan-induced paw edema at 0.5 to 50 ug/paw administered intraplantarly post carrageenan challenge measured over 2 to 48 hrs by plethysmometer. Format: functional. In outline:
as §1

The nature of data set [5]: Half life in rat plasma at 2 uM after 2 hrs by LC/MS-MS method. Format: ADME, cell-free.
Data set [6] has as its target T2, Fatty-acid amide hydrolase 1 (Homo sapiens) (UniProt O00519).
T2 sequence (whole entry): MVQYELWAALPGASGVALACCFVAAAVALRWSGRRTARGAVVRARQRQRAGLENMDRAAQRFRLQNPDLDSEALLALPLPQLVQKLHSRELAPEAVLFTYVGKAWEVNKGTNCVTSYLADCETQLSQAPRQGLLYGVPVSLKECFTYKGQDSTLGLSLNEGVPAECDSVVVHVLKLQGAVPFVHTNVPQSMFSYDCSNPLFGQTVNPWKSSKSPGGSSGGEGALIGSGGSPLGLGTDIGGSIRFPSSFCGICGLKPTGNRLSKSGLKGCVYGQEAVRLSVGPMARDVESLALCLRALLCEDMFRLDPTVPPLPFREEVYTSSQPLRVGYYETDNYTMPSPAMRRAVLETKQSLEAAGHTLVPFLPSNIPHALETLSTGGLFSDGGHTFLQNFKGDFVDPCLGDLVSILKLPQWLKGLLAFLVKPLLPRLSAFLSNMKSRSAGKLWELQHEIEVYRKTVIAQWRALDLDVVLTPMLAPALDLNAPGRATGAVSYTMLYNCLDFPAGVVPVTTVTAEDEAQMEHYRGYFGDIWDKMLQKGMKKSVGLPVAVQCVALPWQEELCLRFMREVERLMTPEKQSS
The experiment in a line: Inhibition of human FAAH1 expressed in HEK293 cells at 10 uM using [3H]anandamide as substrate preincubated for 10 mins followed by substrate addition measured after 30 mins by liquid scintillation counting method relative to control.

In data set [7] the target is T3, N-acylethanolamine-hydrolyzing acid amidase (Homo sapiens, UniProt Q02083).
T3 sequence (Q02083 whole entry): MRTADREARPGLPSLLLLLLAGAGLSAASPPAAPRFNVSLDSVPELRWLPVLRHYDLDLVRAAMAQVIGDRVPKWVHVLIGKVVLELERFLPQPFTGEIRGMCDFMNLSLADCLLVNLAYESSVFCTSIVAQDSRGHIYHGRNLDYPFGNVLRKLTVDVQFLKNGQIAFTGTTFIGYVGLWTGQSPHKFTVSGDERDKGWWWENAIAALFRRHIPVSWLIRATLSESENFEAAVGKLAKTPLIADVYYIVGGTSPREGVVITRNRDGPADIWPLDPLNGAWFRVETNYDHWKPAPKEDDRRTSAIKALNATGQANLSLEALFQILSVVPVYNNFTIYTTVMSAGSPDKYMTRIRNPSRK
The experiment in a line: Inhibition of recombinant human spleen NAAA expressed in HEK293 cells using PAMCA as substrate preincubated for 10 mins followed by substrate addition measured after 50 mins by fluorescence assay.

The test system of another data set is Rattus norvegicus. The experiment in a line: Oral bioavailability in Sprague-Dawley rat at 10 mg/kg after 15 to 1440 mins by UPLC/MS analysis. Particulars: in vivo. Format: ADME, organism-based.
Data set [8] is described as follows: Chemical stability in PBS at pH 7.4 assessed as parent compound remaining at 1 uM at 37 degC after 24 hrs in presence of 10% MeCN by UPLC-MS method. Format: physicochemical. The note with it: read-out: Stability. In outline: as §3
Data set [9] deals with T4, Acid ceramidase (Homo sapiens) (UniProt Q13510).
T4 sequence (whole entry): T1 sequence (Q13510 whole entry)
The experiment in a line: Inhibition of human acid ceramidase expressed in HEK293 cells at 50 uM using N-[(1S,2R)-2-hydroxy-1-(hydroxymethyl)-4-(2-oxochromen-7-yl)-oxybutyl]dodecanamide as substrate preincubated for 10 mins followed by substrate addition measured after 3 hrs by fluorescence assay relative to control. Format: cell-based. In outline:
as §2

For another data set, the species on record is Homo sapiens. The experiment in a line: Selectivity ratio of IC50 for human acid ceramidase to IC50 for recombinant human spleen NAAA. In outline:
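Ratio of h-AC IC50 to h-NAAA IC50, each the mean of three determinations in fluorogenic assays. The NAAA was recombinant human enzyme overexpressed in HEK293 cells, purified, then activated for 3 h at 37 °C at pH 4.5 (phosphate/citrate, 3 mM DTT, 0.1% Triton X-100). The NAAA substrate was PAMCA (hexadecanamide of 7-amino-4-methylcoumarin).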

Calls of active or inactive are those of the source. No cut-off for these calls is given here.

For `C[C@H]1[C@H](NC(=O)OCCCCC2CCCCC2)C(=O)N1Oc1ccc(S(C)(=O)=O)cc1`, the inhibition result with Mus musculus [1] and in the data set on Mus musculus [4] was “Active” each time. Further, the half-life at 2 µM in data set [2] and in data set [5] was less than 5 min throughout. The IC50 (usually the midpoint of a concentration-inhibition curve) against Acid ceramidase came to 2020 nM. Further, the half-life at 1 µM in data set [3] is 727 min. Moreover, the inhibition (usually the relative decrease from the control value, in per cent) in data set [6] is more than 50%.

For the compound `CON1C[C@H](NC(=O)OCCCCC2CCCCC2)C1=O`, the IC50 in [7] turned out to be 16 nM.

On to `CC(=O)N1C[C@H](NC(=O)OCCCCC2CCCCC2)C1=O`, for which, in data set [7], the IC50 was more than 50000 nM.

`COC(=O)N1C[C@H](NC(=O)OCCCCC2CCCCC2)C1=O`: the IC50 in data set [7] was 7180 nM.

`CCCCCCCCC(=O)N[C@H]1CNC1=O` yielded a half-life at 2 µM in data set [2] of 130 min. The same compound returned a F in the data set on Rattus norvegicus of 67%.

As to `CON1C(=O)[C@@H](NC(=O)OCCCCC2CCCCC2)[C@@H]1C`, the half-life at 2 µM in data set [2] and in [5] was less than 5 min in each case. Moreover, in data set [8], the remaining at 24 h, 1 µM was 97%. The inhibition in data set [9] and in [6] was more than 50% in each case. In addition, the half-life at 1 µM in data set [3] is more than 1440 min.

Regarding `C[C@H]1[C@H](NC(=O)OCCCCC2CCCCC2)C(=O)N1OCCCS(C)(=O)=O`, the half-life at 2 µM in [2] and in data set [5] was less than 5 min throughout. The remaining at 24 h, 1 µM in [8] amounted to 67%. The inhibition in data set [9] and in data set [6] was more than 50% throughout. In addition, in [3], the half-life at 1 µM is more than 1440 min. For the same compound, in the data set listed under Homo sapiens, the Ratio IC50 was more than 1000.

For `C[C@H]1[C@H](NC(=O)OCCCCC2CCCCC2)C(=O)N1Oc1ccccc1`, the half-life at 2 µM in [2] and in data set [5] was less than 5 min throughout. Also, in data set [8], the remaining at 24 h, 1 µM stood at 63%. At Acid ceramidase, this compound registered an IC50 of 300 nM. The half-life at 1 µM in [3] was more than 1440 min. The Ratio IC50 in the data set listed under Homo sapiens was found to be 13. The compound further yielded an inhibition in data set [6] of more than 50%.

Consider `CON1C[C@@H](NC(=O)OCCCCC2CCCCC2)C1=O`, for which the IC50 in data set [7] turned out to be 56 nM.

Regarding `C[C@H]1[C@H](NC(=O)OCCCCC2CCCCC2)C(=O)N1OC(C)(C)C`, in data set [7], the IC50 was more than 50000 nM.

Regarding `CN1C[C@H](NC(=O)OCCCCC2CCCCC2)C1=O`, the IC50 in [7] stood at 1980 nM.

The values above are taken from ChEMBL document CHEMBL4002575, “Progress in the development of β-lactams as N-Acylethanolamine Acid Amidase (NAAA) inhibitors: Synthesis and SAR study of new, potent N-O-substituted derivatives” (Eur J Med Chem, 2017).
